Laboratory results from ChEMBL document CHEMBL3734738, “A structure-activity relationship of non-peptide macrocyclic histone deacetylase inhibitors and their anti-proliferative and anti-inflammatory activities” (Bioorg Med Chem, 2015).

Assays:
[1] = biological target: T1, Protein deacetylase HDAC6 (Homo sapiens, UniProt Q9UBN7); assay: Inhibition of recombinant HDAC6 (unknown origin) expressed in Escherichia coli BL21(DE3) after 60 mins using trichostatin A by label-free mass spectrometry-based SAMDI assay
T1 sequence (Q9UBN7 whole entry): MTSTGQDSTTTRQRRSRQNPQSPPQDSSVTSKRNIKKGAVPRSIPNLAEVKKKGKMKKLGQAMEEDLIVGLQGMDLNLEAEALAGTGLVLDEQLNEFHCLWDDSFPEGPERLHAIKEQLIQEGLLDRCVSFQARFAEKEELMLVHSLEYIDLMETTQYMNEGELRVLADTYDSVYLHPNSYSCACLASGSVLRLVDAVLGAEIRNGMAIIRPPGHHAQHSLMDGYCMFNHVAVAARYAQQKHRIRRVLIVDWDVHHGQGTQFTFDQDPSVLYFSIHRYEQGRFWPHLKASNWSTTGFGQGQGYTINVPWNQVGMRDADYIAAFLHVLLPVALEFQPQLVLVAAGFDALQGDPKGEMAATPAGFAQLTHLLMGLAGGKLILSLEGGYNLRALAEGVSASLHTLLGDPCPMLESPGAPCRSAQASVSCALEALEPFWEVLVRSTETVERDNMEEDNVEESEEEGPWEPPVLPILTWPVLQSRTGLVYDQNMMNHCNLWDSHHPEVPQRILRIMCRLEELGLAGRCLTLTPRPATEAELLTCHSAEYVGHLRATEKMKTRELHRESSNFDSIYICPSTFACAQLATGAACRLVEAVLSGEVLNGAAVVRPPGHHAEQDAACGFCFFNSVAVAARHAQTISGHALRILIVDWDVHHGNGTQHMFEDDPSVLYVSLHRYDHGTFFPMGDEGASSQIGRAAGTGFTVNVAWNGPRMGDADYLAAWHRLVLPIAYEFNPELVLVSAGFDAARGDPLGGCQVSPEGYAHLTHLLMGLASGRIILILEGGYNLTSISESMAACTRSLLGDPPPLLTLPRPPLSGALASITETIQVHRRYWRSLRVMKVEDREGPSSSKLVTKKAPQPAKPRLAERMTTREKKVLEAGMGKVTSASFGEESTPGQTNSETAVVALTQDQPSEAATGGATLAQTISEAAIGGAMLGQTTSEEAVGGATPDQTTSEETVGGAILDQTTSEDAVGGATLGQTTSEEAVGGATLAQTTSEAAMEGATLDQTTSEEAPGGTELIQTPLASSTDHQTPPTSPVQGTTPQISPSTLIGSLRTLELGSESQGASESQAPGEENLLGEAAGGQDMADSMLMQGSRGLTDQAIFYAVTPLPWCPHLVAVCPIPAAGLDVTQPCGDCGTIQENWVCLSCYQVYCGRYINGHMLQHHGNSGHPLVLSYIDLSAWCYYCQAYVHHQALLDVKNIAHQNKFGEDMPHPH

[2] = biological target: T2, Histone deacetylase 8 (Homo sapiens, UniProt Q9BY41); assay: Inhibition of recombinant HDAC8 (unknown origin) expressed in Escherichia coli BL21(DE3) after 60 mins using trichostatin A by label-free mass spectrometry-based SAMDI assay
T2 sequence (Q9BY41 whole entry): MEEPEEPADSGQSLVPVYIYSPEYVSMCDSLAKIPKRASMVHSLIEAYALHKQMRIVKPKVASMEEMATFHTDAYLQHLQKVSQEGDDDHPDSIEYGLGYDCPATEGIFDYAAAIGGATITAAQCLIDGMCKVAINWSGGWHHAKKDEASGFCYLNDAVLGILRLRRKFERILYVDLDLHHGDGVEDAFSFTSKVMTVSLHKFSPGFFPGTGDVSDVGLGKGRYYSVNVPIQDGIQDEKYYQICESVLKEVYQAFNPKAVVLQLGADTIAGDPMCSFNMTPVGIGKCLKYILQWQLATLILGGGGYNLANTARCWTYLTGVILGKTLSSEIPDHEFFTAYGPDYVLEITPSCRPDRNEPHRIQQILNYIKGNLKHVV

[3] = Inhibition of NTHi-induced NF-kappaB activation in human BEAS-2B cells treated 1 hr before NTHi stimulation measured after 5 hrs by luciferase assay; type: cell-based; settings: Homo sapiens, BEAS-2B; read-out: IC50
[4] = species: Homo sapiens; settings: at 1 µM
[5] = biological target: Histone deacetylase 1 (Homo sapiens, UniProt Q13547); assay: Inhibition of recombinant HDAC1 (unknown origin) expressed in Escherichia coli BL21(DE3) after 60 mins using trichostatin A by label-free mass spectrometry-based SAMDI assay
Sequence of Histone deacetylase 1 (Q13547 whole entry): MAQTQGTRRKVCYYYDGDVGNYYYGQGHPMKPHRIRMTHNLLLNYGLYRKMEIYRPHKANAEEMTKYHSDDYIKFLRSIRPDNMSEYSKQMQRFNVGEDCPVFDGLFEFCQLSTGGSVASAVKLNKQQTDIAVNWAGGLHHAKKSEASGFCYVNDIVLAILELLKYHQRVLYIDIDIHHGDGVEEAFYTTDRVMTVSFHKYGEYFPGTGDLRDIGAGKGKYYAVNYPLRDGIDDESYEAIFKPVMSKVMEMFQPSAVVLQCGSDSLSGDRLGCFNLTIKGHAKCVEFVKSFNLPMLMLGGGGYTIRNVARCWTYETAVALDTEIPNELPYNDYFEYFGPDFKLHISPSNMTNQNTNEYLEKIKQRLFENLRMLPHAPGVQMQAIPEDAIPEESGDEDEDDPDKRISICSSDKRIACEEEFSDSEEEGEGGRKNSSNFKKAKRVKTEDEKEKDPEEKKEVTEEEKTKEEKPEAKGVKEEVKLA

[6] = tested on: MCF7; assay: Cytotoxicity against human MCF7 cells after 72 hrs by MTS assay; type: functional, cell-based; settings: mcf7
Outline: (§1)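 Cells kept in DMEM with 10% FBS and 1% penicillin-streptomycin, seeded in 96-well plates for 24 h, then exposed to a range of drug concentrations for 72 h at 0.1% DMSO; viability read by MTS assay per manufacturer's protocol.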

[7] = tested on: A549; assay: Cytotoxicity against human A549 cells after 72 hrs by MTS assay; type: functional, cell-based; settings: a549; outline: as §1

Compound | IC50 [1] [µM] | IC50 [2] [µM] | IC50 [5] [µM] | IC50 [3] [µM] | Imax [4] [%] | IC50 [6] | IC50 [7]
CC[C@H]1OC(=O)[C@H](C)[C@@H](O[C@@H]2C[C@](C)(OC)[C@H](O)[C@@H](C)O2)[C@@H](C)[C@@H](O[C@H]2O[C@@H](C)C[C@@H](N(C)Cc3ccc(-c4cn(CCCCCC(=O)NO)nn4)cc3)[C@@H]2O)[C@](C)(OC)C[C@@H](C)C(=O)[C@H](C)[C@H](O)[C@]1(C)O (stereo in doubt) | 0.00361 | 1.18 | 0.533 | 0.785 | 45.1 |  | 
CC[C@H]1OC(=O)[C@@H](C)[C@H](O[C@H]2C[C@@](C)(OC)[C@@H](O)[C@H](C)O2)[C@H](C)[C@H](O[C@H]2O[C@@H](C)C[C@@H](N(C)Cc3ccc(-c4cn(CCCC(=O)NO)nn4)cc3)[C@@H]2O)[C@@](C)(O)C[C@H](C)CN(C)[C@@H](C)[C@H](O)[C@@]1(C)O | 0.106 | > 10 | > 10 |  |  | Not Active | Not Active
CC[C@H]1OC(=O)[C@H](C)[C@@H](O[C@@H]2C[C@](C)(OC)[C@@](O)(CN(C)Cc3ccc(-c4cn(CCCCCC(=O)NO)nn4)cc3)[C@@H](C)O2)[C@@H](C)[C@@H](O[C@H]2O[C@@H](C)C[C@@H](N(C)C)[C@@H]2O)[C@](C)(OC)C[C@@H](C)C(=O)[C@H](C)[C@H](O)[C@]1(C)O | 0.00589 | 0.985 | 0.652 | 0.785 | 50.7 |  | 
CC[C@H]1OC(=O)[C@H](C)[C@@H](O[C@@H]2C[C@](C)(OC)[C@H](O)[C@@H](C)O2)[C@H](C)[C@@H](O[C@@H]2O[C@H](C)C[C@H](N(C)C)[C@H]2O)[C@@](C)(O)C[C@@H](C)CN(Cc2ccc(-c3cn(CCCCCC(=O)NO)nn3)cc2)[C@@H](C)[C@@H](O)[C@]1(C)O | 0.0103 | 2.37 | 0.145 |  |  |  | 
CC[C@@H]1OC(=O)[C@@H](C)[C@H](O[C@H]2C[C@@](C)(OC)[C@@H](O)[C@H](C)O2)[C@@H](C)[C@H](O[C@H]2O[C@@H](C)C[C@@H](N(C)C)[C@@H]2O)[C@](C)(O)C[C@H](C)CN(Cc2ccc(-c3cn(CCCCC(=O)NO)nn3)cc2)[C@H](C)[C@H](O)[C@@]1(C)O | 0.0245 | > 10 | 2.55 |  |  | Not Active | Not Active
CC[C@H]1OC(=O)[C@@H](C)[C@H](O[C@H]2C[C@@](C)(OC)[C@@H](O)[C@H](C)O2)[C@H](C)[C@H](O[C@H]2O[C@@H](C)C[C@@H](N(C)Cc3ccc(-c4cn(CCC(=O)NO)nn4)cc3)[C@@H]2O)[C@@](C)(O)C[C@H](C)CN(C)[C@@H](C)[C@H](O)[C@@]1(C)O | 2.17 | > 10 | > 10 |  |  |  | 
CC[C@H]1OC(=O)[C@@H](C)[C@H](O[C@H]2C[C@@](C)(OC)[C@@H](O)[C@H](C)O2)[C@H](C)[C@H](O[C@H]2O[C@@H](C)C[C@@H](N(C)Cc3ccc(-c4cn(CCCCCC(=O)NO)nn4)cc3)[C@@H]2O)[C@@](C)(O)C[C@H](C)CN(C)[C@@H](C)[C@H](O)[C@@]1(C)O (stereo in doubt) | 0.0143 | 0.604 | 0.316 |  |  |  | 
CC[C@@H]1OC(=O)[C@@H](C)[C@H](O[C@H]2C[C@@](C)(OC)[C@@H](O)[C@H](C)O2)[C@H](C)[C@H](O[C@@H]2O[C@H](C)C[C@H](N(C)Cc3ccc(-c4cn(CCCCC(=O)NO)nn4)cc3)[C@H]2O)[C@@](C)(OC)C[C@H](C)C(=O)[C@@H](C)[C@@H](O)[C@@]1(C)O | 0.12 | 0.877 | 4.87 |  |  |  | 
CC[C@H]1OC(=O)[C@H](C)[C@@H](O[C@@H]2C[C@](C)(OC)[C@H](O)[C@@H](C)O2)[C@@H](C)[C@@H](O[C@H]2O[C@@H](C)C[C@@H](N(C)Cc3ccc(-c4cn(CCCC(=O)NO)nn4)cc3)[C@@H]2O)[C@](C)(OC)C[C@@H](C)C(=O)[C@H](C)[C@H](O)[C@]1(C)O | 0.0709 | 0.986 | 9.91 |  |  |  | 
CC[C@@H]1OC(=O)[C@@H](C)[C@H](O[C@@H]2C[C@](C)(OC)[C@@](O)(CN(C)C)[C@@H](C)O2)[C@H](C)[C@H](O[C@@H]2O[C@H](C)C[C@H](N(C)Cc3ccc(-c4cn(CCCCCC(=O)NO)nn4)cc3)[C@H]2O)[C@@](C)(OC)C[C@H](C)C(=O)[C@@H](C)[C@@H](O)[C@@]1(C)O | 0.0329 | 3.2 | 0.201 |  |  |  | 
CC[C@H]1OC(=O)[C@@H](C)[C@H](O[C@H]2C[C@@](C)(OC)[C@](O)(CN(C)Cc3ccc(-c4cn(CCCCCCC(=O)NO)nn4)cc3)[C@H](C)O2)[C@H](C)[C@H](O[C@H]2O[C@@H](C)C[C@@H](N(C)C)[C@@H]2O)[C@@](C)(O)C[C@H](C)CN(C)[C@@H](C)[C@H](O)[C@@]1(C)O | 0.0313 | 0.817 | 0.0504 |  |  | Not Active | Not Active
CC[C@H]1OC(=O)[C@@H](C)[C@H](O[C@@H]2C[C@](C)(OC)[C@@](O)(CN(C)Cc3ccc(-c4cn(CC(=O)NO)nn4)cc3)[C@@H](C)O2)[C@H](C)[C@H](O[C@H]2O[C@@H](C)C[C@@H](N(C)C)[C@@H]2O)[C@@](C)(O)C[C@H](C)CN(C)[C@@H](C)[C@H](O)[C@@]1(C)O | > 10 | 4.51 | > 10 |  |  |  | 

Further lines, with some results ahead:

IC50 [1] [µM] | IC50 [2] [µM] | IC50 [5] [µM] | Compound | IC50 [3] [µM] | Imax [4] [%] | IC50 [6] | IC50 [7]
0.0754 | 2.45 | > 10 | CC[C@H]1OC(=O)[C@H](C)C(=O)[C@H](C)[C@@H](O[C@@H]2O[C@H](C)C[C@H](N(C)Cc3ccccc3-c3cn(CCCCCCC(=O)NO)nn3)[C@H]2O)[C@@](C)(OC)C[C@@H](C)C2=NCCN3C(=O)O[C@@]1(C)[C@H]3[C@H]2C |  |  | Not Active | Not Active
0.0309 | 1.28 | 0.923 | CC[C@@H]1OC(=O)[C@H](C)[C@@H](O[C@@H]2C[C@](C)(OC)[C@H](O)[C@@H](C)O2)[C@@H](C)[C@@H](O[C@@H]2O[C@H](C)C[C@H](N(C)Cc3ccccc3-c3cn(CCCCCCC(=O)NO)nn3)[C@H]2O)[C@](C)(O)C[C@@H](C)CN(C)[C@H](C)[C@@H](O)[C@]1(C)O |  |  | Not Active | Not Active
> 10 | 2.85 | > 10 | CC[C@H]1OC(=O)[C@H](C)C(=O)[C@H](C)[C@@H](O[C@@H]2O[C@H](C)C[C@H](N(C)Cc3ccc(-c4cn(CC(=O)NO)nn4)cc3)[C@H]2O)[C@@](C)(OC)C[C@@H](C)C2=NCCN3C(=O)O[C@@]1(C)[C@H]3[C@H]2C |  |  |  | 
0.178 | 4.3 | 0.613 | CC[C@@H]1OC(=O)[C@H](C)[C@@H](O[C@@H]2C[C@](C)(OC)[C@H](O)[C@@H](C)O2)[C@@H](C)[C@@H](O[C@@H]2O[C@H](C)C[C@H](N(C)Cc3ccccc3-c3cn(CCCCCC(=O)NO)nn3)[C@H]2O)[C@](C)(O)C[C@@H](C)CN(C)[C@H](C)[C@@H](O)[C@]1(C)O |  |  |  | 
0.194 | 2.24 | > 10 | CC[C@H]1OC(=O)[C@H](C)C(=O)[C@H](C)[C@@H](O[C@@H]2O[C@H](C)C[C@H](N(C)Cc3ccc(-c4cn(CCCC(=O)NO)nn4)cc3)[C@H]2O)[C@@](C)(OC)C[C@@H](C)C2=NCCN3C(=O)O[C@@]1(C)[C@H]3[C@H]2C |  |  |  | 
